Measured values from different studies.
Lines come from different studies, so protocols differ. pEC50, pIC50, pKd, pKi: −log10 of the molar value.
Oprm1: Mu-type opioid receptor (Oprm1, Mus musculus, UniProt P42866)
CNR1: Cannabinoid receptor 1 (CNR1, Homo sapiens, UniProt P21554)

Compound	target	assay	conditions	measurement	result
CC(C)[C@H](CN1CCc2ccccc2C1)NC(=O)c1cccc(-c2cccc(O)c2)c1	Oprm1	ligand displacement, radioligand		pKi	5.51
CCCCC/C=C\[C@H](C)/C=C\C/C=C\Cc1ccccc1CCCC(=O)N[C@H](C)CO	CNR1	β-arrestin recruitment, agonist		pEC50	5.71
CCCCCn1nc(C(=O)NC(C)(C)c2cccc(C(N)=O)c2)c2ccccc21	CNR1	ligand displacement, radioligand	cell membranes	pKi	6.60
CC[C@H](C)[C@H](NC(=O)[C@H](CCC(=O)O)NC(=O)[C@H](C)NC(=O)[C@H](CCCCN)NC(=O)[C@H](CC(C)C)NC(=O)[C@@H](NC(=O)[C@H](CCC(=O)O)NC(=O)[C@@H](NC(=O)[C@H](CCC(=O)O)NC(=O)[C@H](CC(=O)O)NC(=O)[C@H](C)NC(=O)[C@@H](NC(=O)[C@@H](NC(=O)[C@H](C)NC(=O)[C@H](C)NC(=O)CCNC(=O)[C@@H](N)CCCCNC(=O)CCCC[C@@H]1SC[C@@H]2NC(=O)N[C@@H]21)C(C)C)[C@@H](C)O)[C@@H](C)O)C(C)C)C(=O)N[C@@H](CO)C(=O)N[C@@H](CCCCN)C(=O)N[C@@H](C)C(=O)N[C@H](C(=O)N[C@@H](CCCCN)C(=O)N[C@@H](CCC(N)=O)C(=O)N[C@H](C(=O)N[C@@H](CCC(N)=O)C(=O)N[C@@H](CCC(=O)O)C(=O)N[C@@H](CCC(=O)O)C(=O)N[C@@H](CC(=O)O)C(=O)N1CCC[C@H]1C(=O)N[C@@H](CC(N)=O)C(N)=O)C(C)C)C(C)C	Myc proto-oncogene protein (MYC, Homo sapiens, UniProt P01106)	binding, BLI		pKd	5.34
O=c1cc(CSc2ccc(N=Cc3ccc(F)cc3)cc2)occ1O	PPO3 (Agaricus bisporus, UniProt C7FF04)	enzyme activity, inhibitor, absorbance		pIC50	4.27
CC(C)(NC(=O)c1nn(CC2CCCC2)c2ccccc12)c1cccc(C(N)=O)c1	CNR1	ligand displacement, radioligand	cell membranes	pKi	6.89
CC[C@H](C)[C@@H](C(=O)N1CCC[C@H]1c1nccs1)N(C)C(=O)[C@H](CC(C)C)N(C)C(=O)[C@H](Cc1ccc(OC)cc1)N(C)C(=O)/C=C(\C)OC	CNR1	ligand displacement, radioligand		pIC50	4.78
Cc1c(CC(=O)N[C@@H](CN2CCc3ccccc3C2)C(C)C)cccc1[N+](=O)[O-]	Oprm1	ligand displacement, radioligand		pKi	6.82
CCCCCc1ccccc1C/C=C\C/C=C\C/C=C\CCCC(=O)N[C@H](C)CO	CNR1	β-arrestin recruitment, agonist		pEC50	5.46
COc1cc2c3c(c1OC)-c1c(OC)ccc(Cl)c1CC3N(C)CC2 (racemic)	5-hydroxytryptamine receptor 2A (HTR2A, Homo sapiens, UniProt P28223)	cell-free assay, radioligand		pKi	6.05
CCCCC1CNC2CCc3ccc(OC)cc3C12 (racemic)	Sigma non-opioid intracellular receptor 1 (SIGMAR1, Homo sapiens, UniProt Q99720)	ligand displacement, radioligand		pKi	9.09
COc1cc2c(cc1OC)CN(CCc1ccc(NC(=O)c3cccc4c(=O)c5cccc(OC)c5[nH]c34)cc1)CC2	Kappa-type opioid receptor (OPRK1, Homo sapiens, UniProt P41145)	cell-free assay		pKi	< 5.00
CC(C)(NC(=O)c1nn(CCCCCF)c2ccccc12)c1cccc(C(N)=O)c1	CNR1	ligand displacement, radioligand	cell membranes	pKi	7.17
O=C(O)C(F)(F)OC(F)(F)C(F)(F)OC(F)(F)C(F)(F)OC(F)(F)C(F)(F)C(F)(F)C(F)(F)F	Fatty acid-binding protein, brain (Homo sapiens, UniProt O15540)	ligand displacement, fluorescence		pKd	7.70
CC(C)[C@H](CN1CCc2ccccc2C1)NC(=O)Cc1c[nH]c2ccccc12	Oprm1	ligand displacement, radioligand		pKi	6.38
CCCCC/C=C\C/C=C\C/C=C\Cc1ccccc1CCCC(=O)N[C@H](C)CO	CNR1	cAMP, agonist		pEC50	6.50
C[C@@H](O)[C@@H]1NC(=O)CNC(=O)[C@H](Cc2c[nH]cn2)NC(=O)[C@H](Cc2c[nH]c3ccccc23)NC(=O)[C@H](CC(N)=O)NC(=O)CNC(=O)C[C@@H](C(=O)N[C@@H](Cc2c[nH]c3ccccc23)C(=O)N[C@@H](Cc2ccccc2)C(=O)N[C@@H](Cc2ccccc2)C(=O)N[C@@H](CC(N)=O)C(=O)N[C@@H](Cc2ccc(O)cc2)C(=O)N[C@@H](Cc2ccc(O)cc2)C(=O)N[C@@H](Cc2c[nH]c3ccccc23)C(=O)O)NC(=O)[C@@H]2CCCN2C(=O)[C@H](CO)NC1=O	Endothelin-1 receptor (EDNRA, Homo sapiens, UniProt P25101)	ligand displacement, radioligand	cell membranes	pIC50	< 5.00
